The values below come from article PMC11019407 (RSC Advances, 2024).

Molecules are shown by their SMILES. Converted amounts (≈) assume the structure as drawn.

Test [1] relates to C. albicans, T. mentagrophytes, T. rubrum, and M. gypseum. The experiment in a line: Antifungal activity, paper disk diffusion, statements over all fungi. The note with it: all fungus. The format is cell-based. The method in brief: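 Fungi (C. albicans, T. mentagrophytes, T. rubrum, M. gypseum) were swabbed onto Potato Dextrose Agar plates. Inocula were prepared in LB broth for 24 h at 37 °C. 6 mm paper disks were loaded with 30 μL of test compound at 3.125–300 μM. Fluconazole (1 mg mL−1) was the standard.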

The subject of test [2] is NO production in RAW264.7 cells. The experiment in a line: Inhibition of NO production in LPS-stimulated RAW264.7 cells. The format is cell-based. Particulars: Mus musculus, RAW264.7, read-out: IC50 of NO inhibition. A digest of the protocol: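 RAW 264.7 cells were grown in DMEM with 2 mM L-glutamine, 10 mM HEPES, 1 mM sodium pyruvate and 10% FBS. Cells were seeded at 2 × 10^5 per well and incubated 3 days at 37 °C, 5% CO2. Nitric oxide was quantified with Griess reagent, L-NMMA served as positive control, and IC50 was reported.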

Test [3] has as its system E. coli, P. aeruginosa, MRSA, S. faecalis. The experiment in a line: Antibacterial activity, paper disk diffusion, statements over several bacteria. The note with it: for inhibition in words: printed as E. coli, P. aeruginosa, and MRSA in the antifungal section. The format is cell-based. A digest of the protocol: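 Bacteria (E. coli, P. aeruginosa, S. faecalis, MRSA) were grown in LB broth for 24 h at 37 °C, then swabbed evenly onto Mueller–Hinton agar. 6 mm paper disks received 30 μL of test compound at 3.125–300 μM. Ampicillin (1 mg mL−1) was the standard.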
(A growth-free zone around the sample is the usual read-out of agar diffusion tests.)

Test [4] concerns the target α-glucosidase enzyme (Saccharomyces cerevisiae, UniProt P53341). The experiment in a line: Alpha-glucosidase inhibition. It is filed as biochemical.

Chain of α-glucosidase enzyme (P53341 whole entry): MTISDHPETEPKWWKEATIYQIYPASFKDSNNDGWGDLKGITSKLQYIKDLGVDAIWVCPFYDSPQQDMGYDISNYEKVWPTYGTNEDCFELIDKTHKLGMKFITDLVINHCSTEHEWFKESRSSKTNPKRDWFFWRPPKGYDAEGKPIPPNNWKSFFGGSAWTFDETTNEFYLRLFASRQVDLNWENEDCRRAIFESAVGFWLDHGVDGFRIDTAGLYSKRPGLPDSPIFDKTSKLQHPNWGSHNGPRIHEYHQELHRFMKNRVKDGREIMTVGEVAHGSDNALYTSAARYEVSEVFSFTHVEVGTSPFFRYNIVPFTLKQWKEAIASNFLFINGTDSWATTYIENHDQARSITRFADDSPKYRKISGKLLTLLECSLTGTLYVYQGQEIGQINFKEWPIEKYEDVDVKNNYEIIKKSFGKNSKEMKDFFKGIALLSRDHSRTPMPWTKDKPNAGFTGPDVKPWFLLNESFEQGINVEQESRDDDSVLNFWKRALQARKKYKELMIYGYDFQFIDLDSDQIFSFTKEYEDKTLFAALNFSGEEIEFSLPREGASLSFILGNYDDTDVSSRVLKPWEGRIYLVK

Take `COC(=O)C1=CO[C@@H](O[C@@H]2O[C@H](CO)[C@@H](O)[C@H](O)[C@H]2O)[C@H]2[C@@H]1[C@H](O)C[C@]2(C)OC(C)=O` [Compound 3, barlerin]: in test [1], the “antifungal inhibition in words” value is “weak inhibitions or inactive”.

Usually IC50 stands for the concentration that inhibits the measured activity by half. For `C[C@]1(OC(=O)/C=C/c2ccccc2)C[C@@H](O)[C@]2(O)C=CO[C@@H](O[C@@H]3O[C@H](CO)[C@@H](O)[C@H](O)[C@H]3O)[C@@H]21` [Compound 4, harpagoside], the “antifungal inhibition in words” value in test [1] was “weak inhibitions or inactive”. In addition, the 50% inhibitory concentration (IC50) in test [2] was determined as 25.9 ± 3.32 µM. On to `O=C(O)c1c[nH]c2ccccc12` [Compound 6, indole-3-carboxylic acid], for which the inhibition in words entry in test [3] is “weak inhibitions or inactive”.

Regarding `C[C@H]1[C@H](C)CC[C@]2(C(=O)O)CC[C@]3(C)C(=CC[C@@H]4[C@@]5(C)CC[C@H](O)C(C)(C)[C@@H]5CC[C@]43C)[C@H]12` [Compound 7, ursolic acid], the inhibition in words entry in test [3] was “weak inhibitions or inactive”. The IC50 in test [2] turned out to be 18.2 ± 0.7 µM.

As for `C[C@@H]1CC[C@]2(C(=O)O)CC[C@]3(C)C(=CC[C@@H]4[C@@]5(C)CC[C@H](O)[C@@](C)(CO)[C@@H]5CC[C@]43C)[C@@H]2[C@]1(C)O` [Compound 9, rotundic acid], in test [1], the “antifungal inhibition in words” value was “weak inhibitions or inactive”. Take `C[C@@H]1O[C@@H](O[C@@H]2[C@@H](O)[C@H](OCCc3ccc(O)c(O)c3)O[C@H](CO)[C@H]2OC(=O)/C=C/c2ccc(O)c(O)c2)[C@H](O)[C@H](O)[C@H]1O` [Compound 12, verbacoside]: the “antifungal inhibition in words” value in test [1] was “weak inhibitions or inactive”. In addition, the IC50 in test [4] was found to be 42.4 µM. As for `[H]/N=C(/NC)NCCC[C@H](N)C(=O)O` [L-NMMA, reference compound], the IC50 in test [2] came out at 41.3 µM. By MIC is commonly meant the smallest concentration in the dilution series that meets the test's criterion for growth inhibition. As for `CC1(C)S[C@@H]2[C@H](NC(=O)[C@H](N)c3ccccc3)C(=O)N2[C@H]1C(=O)O` [ampicillin, reference compound], in test [3] (read-out: MIC values against four bacteria), the MIC was in the range of 3.12 to 6.25 µM (≈ 1.09 to 2.18 µg/mL).
